# The full list was thinned out, with hits kept by preference.
# PTEN del growth: PTEN-deleted cell growth suppression; AID 827; actives 1.2% (n = 140,000); viability, % at 10 µM; HCT116 PTEN-null viability, CellTiter-Glo, 60 h; hits give low values;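 active means viability at or below a set limit, 4 SD under the median of all tested compounds, cut at about 3.7% in these data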;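 further: PTEN knockout HCT116 line with beta catenin targeted HCT116 as companion control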
# HUVEC inhibit: inhibitors of human endothelial cell proliferation | viability, % at 10 µM (by protocol) | HUVEC proliferation, CellTiter-Glo luminescence, 72 h; hits give low values | AID 648 | actives 1.1% (n = 86,000);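 active means viability at or below 30%; inactive means viability above 30%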;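 further: 100% = median luminescence of DMSO-only cell control wells on each plate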
# Fibroblast inh: blocks proliferation of human lung fibroblasts; LL 47 human lung fibroblast viability, ATP luminescence; hits give low values; viability, % at 10 µM; actives 1.1% (n = 85,000); AID 719;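 active means viability at or below 50% in the single dose screen; inactive means viability above 50%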;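 further: compound exposure lasted 72 h before the ATP readout; 100% = median luminescence of untreated cell-only wells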
#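 Material: Human LL 47 lung fibroblast cells | Input: 1,150 cells/well | Buffer or medium: IMEM plus 15% FBS | Compound dosing: 0.1% DMSO in all compound wells | Times: Overnight cell rest, 72 h compound treatment at 37 °C | Signal: CellTiter-Glo luminescence measuring cellular ATP | Measure: % viability versus median cells-only luminescence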
# Pyk2 oligo antag: blocks oligomerization of human Pyk2 in cells; Q14289; Q293 cells, Pyk2 FERM NanoBiT luminescence; hits give low values; z-score (the deposit names both 25 µM and 10 µM); actives 0.83% (n = 99,000); AID 1347419;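 active means Z-score of -3 or lower, scaled per plate to the spread of control and sample wells; inactive means z-score above -3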;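 further: negative z-score means lost luminescence so less FERM oligomerization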
# Target sequence (Q14289 whole entry, looked up): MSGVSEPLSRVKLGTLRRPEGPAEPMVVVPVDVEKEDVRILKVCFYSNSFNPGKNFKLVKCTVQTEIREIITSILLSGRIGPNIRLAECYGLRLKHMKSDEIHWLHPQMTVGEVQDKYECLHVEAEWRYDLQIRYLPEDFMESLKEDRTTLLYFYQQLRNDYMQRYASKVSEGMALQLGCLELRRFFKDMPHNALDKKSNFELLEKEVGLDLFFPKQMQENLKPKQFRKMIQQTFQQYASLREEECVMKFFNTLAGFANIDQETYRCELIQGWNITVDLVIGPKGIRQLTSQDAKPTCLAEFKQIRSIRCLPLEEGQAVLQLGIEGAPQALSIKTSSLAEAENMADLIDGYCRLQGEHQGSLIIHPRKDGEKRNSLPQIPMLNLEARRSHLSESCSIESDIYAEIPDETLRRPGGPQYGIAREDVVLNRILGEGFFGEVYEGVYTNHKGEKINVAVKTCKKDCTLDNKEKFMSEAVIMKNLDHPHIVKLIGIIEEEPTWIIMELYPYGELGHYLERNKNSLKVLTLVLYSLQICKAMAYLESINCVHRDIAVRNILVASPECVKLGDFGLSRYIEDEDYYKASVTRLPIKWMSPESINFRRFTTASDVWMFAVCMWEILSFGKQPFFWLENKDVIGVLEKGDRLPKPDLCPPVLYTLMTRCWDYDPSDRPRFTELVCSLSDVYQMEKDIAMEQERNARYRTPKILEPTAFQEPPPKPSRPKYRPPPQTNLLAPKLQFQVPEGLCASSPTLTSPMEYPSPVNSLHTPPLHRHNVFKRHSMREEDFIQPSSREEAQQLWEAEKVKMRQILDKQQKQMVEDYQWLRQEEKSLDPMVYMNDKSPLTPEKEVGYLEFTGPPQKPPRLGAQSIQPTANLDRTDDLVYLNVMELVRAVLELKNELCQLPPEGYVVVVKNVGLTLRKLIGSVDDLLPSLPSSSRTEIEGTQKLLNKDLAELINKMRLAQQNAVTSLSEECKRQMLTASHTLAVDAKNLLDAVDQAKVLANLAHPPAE
# bCat KO growth: beta-catenin-lacking colon tumor cell growth suppression; actives 1.5% (n = 140,000); HCT116 beta-catenin knockout viability, CellTiter-Glo, 60 h; hits give low values; viability, % at 10 µM;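 active means viability at or under a set limit, the compound median less 4 SD, cut at about 6% in these data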;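 further: 0% = Hyamine 1622 control at 20 µM and 100% = untreated cell control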
# H69AR inhibit: growth inhibitors of human H69AR lung tumor cells | H69AR lung tumor viability, ATP luminescence, 72 h; hits give low values | viability, % at 10 µM | actives 6% (n = 85,000);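 active means viability at or below 40%; inactive means viability above 40%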;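 further: multidrug resistant small cell line overexpressing MRP-1 efflux transporter; 100% = mean luminescence of untreated control wells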
# * marks the source's active call; other numbers are inactive results; · = not tested or not shown.
SMILES,PTEN del growth,HUVEC inhibit,Fibroblast inh,Pyk2 oligo antag,bCat KO growth,H69AR inhibit
CCOc1ccc(Cl)cc1S(=O)(=O)n1cnc2ccccc21,43,59,62,0.96,46,20*
COc1cc(/C=C(\C#N)C(=O)Nc2cccnc2)ccc1OC(C)C,95,·,·,·,99,·
OCCN(CCO)Cc1ccc(Br)cc1,96,88,100,0.2,94,98
N#C/C(=C(/O)COC(=O)c1ccc(C#N)cc1)c1nc2ccccc2s1,97,·,·,·,99,·
CCOC(=O)c1cccc(NC(=O)C2(S(=O)(=O)c3ccc(Cl)cc3)CC2)c1,82,·,·,·,80,·
COc1ccccc1/C=N\N=C(\N)c1ccccn1,97,·,·,·,89,·
CCCCCCCCC/C(=N\O)c1ccccn1,7,5.4*,36*,-0.86,3.4*,80
O=C(Nc1ccc2nn(-c3ccccc3)nc2c1)c1ccc(Br)o1,93,57,74,-0.37,74,30*
COc1ccc(/C=N/OCC(=O)Nc2nc3ccccc3s2)cc1,100,·,·,0.37,90,·
CC(C)c1nc(SCC(=O)Nc2ccc3c(c2)OCCO3)c2c(=O)n(C)c(=O)n(C)c2n1,81,75,106,·,76,31*
Cc1ccc(C(=O)CN2/C(=C(\O)c3ccccc3)C(=O)c3ccccc3S2(=O)=O)c(C)c1,35,78,91,-1.5,40,24*
Cc1ccc(-n2c(C)cc(/C=C3\NC(=O)NC3=O)c2C)c(C)c1,84,·,·,·,85,·
Cc1cc(C)c(S(=O)(=O)Nc2ccccc2-c2ccccc2)c(C)c1,105,·,·,·,99,·
COc1ccccc1C(=O)NNC1=C(C(=O)C(F)(F)F)CCC1,6,·,·,-0.92,6,·
O=C(Nc1ccc2ccccc2c1)[C@@H]1C[C@H]1[C@@H](NP(=O)(c1ccccc1)c1ccccc1)c1ccccc1,60,·,·,·,63,·
Cn1nc(CC(=O)Nc2ccc(N3CCN(C(=O)OC(C)(C)C)CC3)cc2)c2ccccc2c1=O,1.1*,70,96,0.77,1.2*,37*
CN(C)c1ccc2c(O)cc(=O)n(C)c2c1,76,95,102,0.09,73,22*
CCOc1ccc(C2=Nn3c(nnc3-c3ccccn3)SC2)cc1,91,95,94,-0.41,83,30*
Cc1cc2nc(N)sc2cc1[N+](=O)[O-],94,·,·,0.42,99,·
COc1ccc2c(c1)O[C@@H](c1ccc3c(c1)OCO3)[C@H](OC(=O)Nc1cc(OC)c(OC)c(OC)c1)C2=O,15,·,·,·,16,·
CC(C)CCN1CN(S(=O)(=O)c2cccs2)c2nc3ccccc3nc21,67,80,94,-0.6,80,37*
O=C1NN(c2ccccc2)C(=O)/C1=C\c1cccc(OC(=O)c2cccs2)c1,89,46,96,-1,93,3.8*
O=C(CNC(=O)c1ccco1)OCc1cccc(Cl)c1,102,86,105,0.19,94,92
Clc1ccc(CSc2ncnc3nc[nH]c23)cc1,81,·,·,·,95,·
Cc1ccc(-c2nn3c(C)nnc3s2)cc1NC(=O)c1ccc(-c2ccc(Cl)cc2Cl)o1,3.2*,6.5*,6.5*,0.19,2.3*,104
SMILES,PTEN del growth,HUVEC inhibit,Fibroblast inh,Pyk2 oligo antag,bCat KO growth,H69AR inhibit
COc1ccc(Nc2cc(=O)n(C3CCCCC3)c(=O)[nH]2)c(OC)c1,77,86,85,-1.9,85,52
Cc1nnc(SCC(=O)NCc2ccc3c(c2)OCO3)[nH]c1=O,96,111,107,2,92,101
Nn1c(=O)c2ccccc2n2c(SCc3ccc(C(F)(F)F)cc3)nnc12,76,·,·,-0.08,82,·
CCOC(=O)Cc1csc(NC(=O)NC2(C(F)(F)F)Oc3ccccc3O2)n1,35,68,62,0.7,37,17*
C=CCNC(=S)N/N=C/c1ccc(-c2cc(Cl)ccc2Cl)o1,19,·,·,-3.4*,13,·
COc1ccc(N2CCN(C(c3cc(OC)ccc3OC)c3nnnn3CC3CCCO3)CC2)cc1 (configuration not stated),0.7*,93,97,-1.8,0.9*,93
Cc1ccc(O)c(C(=O)c2cnc3c(c2)c(C)nn3-c2ccccc2)c1,85,·,·,·,80,·
c1ccc(Nc2nc(-c3ccccn3)cs2)cc1,69,71,80,-0.4,73,37*
CCOc1ccc(CCNC(=O)C2CCN(c3nnc(-n4cccc4)s3)CC2)cc1OCC,91,98,105,1.4,109,40*
COC(=O)C1=C(C)N(CCCC(=O)O)C(=O)NC1c1cccs1 (configuration not stated),0.5*,·,·,·,0.4*,·
CCn1c(/C=C/Nc2ccccc2)[n+](CC)c2ccc(Cl)cc21,47,·,·,·,47,·
CCOC(=O)N1CCN(c2ncnc3c2oc2nc(C(C)C)c4c(c23)CCC4)CC1,83,24*,98,0.06,90,48
O=C1COC(c2ccccc2)C2CCCCN12 (configuration not stated),81,·,·,1,87,·
CC(C)(CS(=O)(=O)[O-])NC(=O)CC[N+](C)(C)CCO,98,105,104,0.16,92,98
CCOc1cc(NC(=S)NCCCN2CCOCC2)c(OCC)cc1NC(=O)C1CC1,107,·,·,·,101,·
O=C(Nc1ccc2nc(-c3ccco3)c(-c3ccco3)nc2c1)N1CCCCCC1,84,·,·,·,87,·
CCCCNc1c2c(nc3c(-c4ccccc4)c(C)nn13)CCC2,87,80,84,0.95,85,27*
Cc1ccc(CCNC(=O)CCc2nc3ccccc3[nH]2)cc1,101,·,·,3,98,·
O=S(=O)(c1ccc2c(c1)OCCO2)N1CCC(O)(c2ccc(Cl)cc2)CC1,83,91,105,-3.2*,69,73
O=C(Nc1ccccc1C(F)(F)F)N1CCN(C(c2ccccc2)c2ccccc2)CC1,85,69,86,-1.1,89,31*
CC1=CN2C(=N)/C(=C/c3cn(CCCOc4ccccc4C)c4ccccc34)C(=O)N=C2S1,75,·,·,·,102,·
COc1ccc(-c2cc(C(F)(F)F)nc(SCC(=O)Nc3cc(C)on3)n2)cc1,73,67,77,0.92,72,46
CC(=O)Oc1ccc2ccccc2c1C(NC(=O)Cc1ccccc1)c1ccccc1 (configuration not stated),61,·,·,-4*,67,·

# Screening results: PubChem BioAssay, several laboratories
